One assay has as its system Rattus norvegicus. Put plainly: Antithrombotic activity in Wistar rat assessed as reduction of dry thrombus weight at 10 umol/kg. It is filed as functional, organism-based.
The subject of assay [1] is PC-12. Put plainly: Antioxidant activity in rat PC12 cells assessed as protection against hydroxyl radical-induced reduction of cell viability pretreated 1 he before […] incubated for 1 hr followed by washout measured after 14 hrs by MTT assay. In kind it is functional, cell-based. An outline of the steps:
(§1)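 PC12 cells were grown in DMEM with 10% heat-inactivated horse serum and 5% FBS, then seeded at 20,000/well on poly-lysine. After 24 h, cells were pretreated with compound at five concentrations for 1 h. Damage was 1 h with: NO, 2 mM sodium nitroprusside; H₂O₂, 1 mM; ·OH, H₂O₂/Fe(II). Medium was replaced, and MTT survival was read after 14 h. EC50 was derived.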
In general terms: Tetrazolium dyes change colour on reduction, which living cells bring about.

The subject of assay [2] is PC-12. Kind of assay: Antioxidant activity in rat PC12 cells assessed as protection against hydrogen peroxide-induced reduction of cell viability pretreated 1 he before […] incubated for 1 hr followed by washout measured after 14 hrs by MTT assay. In kind it is functional, cell-based. In a few lines: as §1
In assay [3] the test system is PC-12. Put plainly: Antioxidant activity in rat PC12 cells assessed as protection against nitric oxide-induced reduction of cell viability pretreated 1 he before nitric oxide challenge incubated for 1 hr followed by washout measured after 14 hrs by MTT assay. In kind it is functional, cell-based. An outline of the steps: as §1

SMILES strings stand for the structures. Activity calls are given as the source filed them. The calls are words filed in the database; no cut-off is given here. *1 amine or outer side, *2 acyl side, *3 side chain or, on linkers, in order; H or OH if unused. Where a SMILES comes first, the peptide text is derived from it. [ ]: non-standard residue; d: D form. X2 = COc1cc([C@@H]2c3[nH]c4ccccc4c3C[C@@H](C(=O)[*:2])N2[*:1])ccc1O; X3 = COc1ccc([C@@H]2c3[nH]c4ccccc4c3C[C@@H](C(=O)[*:2])N2[*:1])cc1; X1 = O=C([C@@H]1Cc2c([nH]c3ccccc23)[C@@H](c2ccccc2O)N1[*:1])[*:2]

`C[C@H](NC(=O)[C@@H]1CCCN1C(=O)[C@H](CCCNC(=N)N)NC(=O)CNC(=O)[C@@H]1Cc2c([nH]c3ccccc23)[C@@H](c2ccccc2O)N1)C(=O)N[C@@H](CCCCN)C(=O)O` (H-[X1]GRPAK-OH): the outcome with Rattus norvegicus was Active.

For the compound `C[C@H](NC(=O)[C@@H]1CCCN1C(=O)[C@H](CCCN=C(N)N)NC(=O)CN)C(=O)N[C@@H](CCCCN)C(=O)O` (H-GRPAK-OH), in the assay with Rattus norvegicus, the outcome was Active.

As for `COc1cc([C@H]2N[C@H](C(=O)NCC(=O)N[C@@H](CCCNC(=N)N)C(=O)N3CCC[C@H]3C(=O)N[C@@H](C)C(=O)N[C@@H](CCCCN)C(=O)O)Cc3c2[nH]c2ccccc32)ccc1O` (H-[X2]GRPAK-OH), the result in the assay with Rattus norvegicus was Active.

Usually EC50 stands for the concentration needed to bring the measured effect to its halfway point. For the compound `COc1cc([C@H]2N[C@H](C(=O)O)Cc3c2[nH]c2ccccc32)ccc1O`, the EC50 in the assay with PC-12 [1] is 72 µM; with PC-12 [2], 38 µM; with PC-12 [3], 77 µM.

With `COc1ccc([C@H]2N[C@H](C(=O)N[C@@H](C)C(=O)N[C@@H](CCCNC(=N)N)C(=O)N3CCC[C@H]3C(=O)N[C@@H](C)C(=O)N[C@@H](CCCCN)C(=O)O)Cc3c2[nH]c2ccccc32)cc1` (H-[X3]ARPAK-OH), in the assay with Rattus norvegicus, the result was Active.

For the compound `C[C@H](NC(=O)[C@@H]1Cc2c([nH]c3ccccc23)[C@@H](c2ccccc2O)N1)C(=O)N[C@@H](CCCNC(=N)N)C(=O)N1CCC[C@H]1C(=O)N[C@@H](C)C(=O)N[C@@H](CCCCN)C(=O)O` (H-[X1]ARPAK-OH), the result in the assay with Rattus norvegicus was Active.

On to `O=C(O)[C@@H]1Cc2c([nH]c3ccccc23)[C@@H](c2ccccc2O)N1`, for which the EC50 with PC-12 [1] was determined as 72 µM; in the assay on PC-12 [2], 38 µM; with PC-12 [3] it was 77 µM.

On to `C[C@H](N)C(=O)N[C@@H](CCCN=C(N)N)C(=O)N1CCC[C@H]1C(=O)N[C@@H](C)C(=O)N[C@@H](CCCCN)C(=O)O` (H-ARPAK-OH), for which the outcome with Rattus norvegicus was Active.

On to `COc1ccc([C@H]2N[C@H](C(=O)O)Cc3c2[nH]c2ccccc32)cc1`, for which the figures for the EC50 in the assay on PC-12 [1], with PC-12 [2] and with PC-12 [3] were 72 µM, 38 µM and 77 µM, respectively.

With `COc1ccc([C@H]2N[C@H](C(=O)NCC(=O)N[C@@H](CCCNC(=N)N)C(=O)N3CCC[C@H]3C(=O)N[C@@H](C)C(=O)N[C@@H](CCCCN)C(=O)O)Cc3c2[nH]c2ccccc32)cc1` (H-[X3]GRPAK-OH), the outcome with Rattus norvegicus was Active.

In the case of `COc1cc([C@H]2N[C@H](C(=O)N[C@@H](C)C(=O)N[C@@H](CCCNC(=N)N)C(=O)N3CCC[C@H]3C(=O)N[C@@H](C)C(=O)N[C@@H](CCCCN)C(=O)O)Cc3c2[nH]c2ccccc32)ccc1O` (H-[X2]ARPAK-OH), in the assay on Rattus norvegicus, the result was Active.
